Measured values reported in ChEMBL document CHEMBL4184106, “Discovering alkylamide derivatives of bexarotene as new therapeutic agents against triple-negative breast cancer” (Bioorg Med Chem Lett, 2018).
Activity calls are given as the source filed them. The calls are words filed in the database; no cut-off is given here.

Experiments:
BT-549 [1] = experiment: Effect on beta-catenin translocation in nuclear fraction of human BT549 cells assessed as ratio of beta-catenin to beta-actin level at 5 uM by Western blot analysis (reference value: 1); assay type: functional
MCF7 [2] = experiment: Inhibition of colony formation in human MCF7 cells at 5 uM supplemented with fresh medium containing compound every 3 to 4 days for 7 days by crystal violet staining based adherent cell colony-forming assay; assay type: functional
In short: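 MCF-7 cells were plated for adherent colony formation and treated for 7 days. Colonies were counted at the end of treatment and normalized to untreated samples.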

BT-549 [3] = experiment: Cytotoxicity against human BT549 cells assessed as reduction in cell viability at 5 uM by MTT assay; assay type: functional
MCF7 [4] = experiment: Induction of apoptosis in human MCF7 cells assessed as ratio of cleaved caspase-3 to beta-actin level at 5 uM by western blot analysis (reference value: 1); assay type: functional
MCF7 [5] = experiment: Down regulation of Sox-2 expression in human MCF7 cells at 5 uM by Western blot analysis; assay type: functional
In short: (§1)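 MCF-7 cells were treated and lysates probed by Western blot for CSC-related markers, with β-actin as loading control. Band densitometry was normalized to DMSO-treated samples.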

MCF7 [6] = experiment: Down regulation of KLF4 expression in human MCF7 cells at 5 uM by Western blot analysis; assay type: functional; in short: as §1
MDA-MB-231 [7] = experiment: Effect on epithelial-mesenchymal transition in human MDA-MB-231 cells assessed as ratio of slug to beta-actin level at 5 uM by Western blot analysis (reference value: 1); assay type: functional
MCF-10A [8] = experiment: Induction of apoptosis in human MCF10A cells assessed as ratio of cleaved caspase-9 to beta-actin level at 5 uM by western blot analysis (reference value: 1); assay type: cell-based
MDA-MB-231 [9] = experiment: Induction of apoptosis in nuclear fractions of human MDA-MB-231 cells assessed as ratio of cleaved PARP to beta-actin level at 5 uM by western blot analysis (reference value: 1); assay type: functional
MCF7 [10] = experiment: Cytotoxicity against human MCF7 cells assessed as reduction in cell viability at 5 uM by MTT assay; assay type: functional
MCF7 [11] = experiment: Induction of apoptosis in human MCF7 cells assessed as ratio of cleaved caspase-8 to beta-actin level at 5 uM by western blot analysis (reference value: 1); assay type: functional
MCF7 [12] = experiment: Inhibition of mammosphere formation in human MCF7 cells assessed as ratio of Sox2 to beta actin level at 5 uM by Western blot analysis (Rvb= 1); assay type: functional
In short: (§2)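 Post-treatment cell lysates were probed by Western blot for CSC markers, with β-actin as the loading control. Band densitometry was normalized to DMSO-treated samples.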

MDA-MB-231 [13] = experiment: Effect on beta-catenin translocation in cytosolic fraction of human MDA-MB-231 cells assessed as ratio of beta-catenin to beta-actin level at 5 uM by Western blot analysis (reference value: 1); assay type: functional
MDA-MB-231 [14] = experiment: Down regulation of KLF4 expression in human MDA-MB-231 cells at 5 uM by Western blot analysis; assay type: functional
BT-549 [15] = experiment: Induction of apoptosis in human BT549 cells assessed as ratio of cleaved caspase-8 to beta-actin level at 5 uM by western blot analysis (reference value: 1); assay type: functional
MCF7 [16] = experiment: Inhibition of mammosphere formation in human MCF7 cells at 2 uM after 7 days by microscopic method; assay type: functional, cell-based
In short: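 MCF-7 cells were grown under mammosphere-forming conditions with compound. Spheres 60 μm or larger were counted for quantitation.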

BT-549 [17] = experiment: Effect on beta-catenin translocation in cytosolic fraction of human BT549 cells assessed as ratio of beta-catenin to beta-actin level at 5 uM by Western blot analysis (reference value: 1); assay type: functional
MCF7 [18] = experiment: Inhibition of mammosphere formation in human MCF7 cells assessed as ratio of Oct4A to beta actin level at 5 uM by Western blot analysis (Rvb= 1); assay type: functional; in short: as §2
MDA-MB-231 [19] = experiment: Effect on epithelial-mesenchymal transition in human MDA-MB-231 cells assessed as ratio of E-cadherin to beta-actin level at 5 uM by Western blot analysis (reference value: 1); assay type: functional
MDA-MB-231 [20] = experiment: Inhibition of mammosphere formation in human MDA-MB-231 cells assessed as ratio of KLF4 to beta actin level at 5 uM by Western blot analysis (Rvb= 1); assay type: functional; in short: as §2
MDA-MB-231 [21] = experiment: Induction of apoptosis in human MDA-MB-231 cells assessed as ratio of cleaved caspase-8 to beta-actin level at 5 uM by western blot analysis (reference value: 1); assay type: functional
BT-549 [22] = experiment: Effect on epithelial-mesenchymal transition in human BT549 cells assessed as ratio of slug to beta-actin level at 5 uM by Western blot analysis (reference value: 1); assay type: functional
MDA-MB-231 [23] = experiment: Effect on beta-catenin translocation in nuclear fraction of human MDA-MB-231 cells assessed as ratio of beta-catenin to beta-actin level at 5 uM by Western blot analysis (reference value: 1); assay type: functional
MDA-MB-231 [24] = experiment: Cytotoxicity against human MDA-MB-231 cells assessed as reduction in cell viability at 5 uM by MTT assay; assay type: functional
BT-549 [25] = experiment: Induction of apoptosis in nuclear fractions of human BT549 cells assessed as ratio of PARP to beta-actin level at 5 uM by western blot analysis (reference value: 1); assay type: functional
BT-549 [26] = experiment: Cytotoxicity against human BT549 cells assessed as reduction in cell viability by MTT assay; assay type: functional, cell-based
MCF7 [27] = experiment: Inhibition of mammosphere formation in human MCF7 cells assessed as ratio of Nanog to beta actin level at 5 uM by Western blot analysis (Rvb= 1); assay type: functional; in short: as §2
BT-549 [28] = experiment: Effect on epithelial-mesenchymal transition in human BT549 cells assessed as ratio of E-cadherin to beta-actin level at 5 uM by Western blot analysis (reference value: 1); assay type: functional
MCF7 [29] = experiment: Induction of apoptosis in human MCF7 cells assessed as ratio of cleaved caspase-9 to beta-actin level at 5 uM by western blot analysis (reference value: 1); assay type: functional
MCF7 [30] = experiment: Down regulation of c-Myc expression in human MCF7 cells at 5 uM by Western blot analysis; assay type: functional; in short: as §1
MCF7 [31] = experiment: Inhibition of mammosphere formation in human MCF7 cells assessed as ratio of C-Myc to beta actin level at 5 uM by Western blot analysis (Rvb= 1); assay type: functional; in short: as §2
MDA-MB-231 [32] = experiment: Induction of apoptosis in human MDA-MB-231 cells assessed as ratio of cleaved caspase-3 to beta-actin level at 5 uM by western blot analysis (reference value: 1); assay type: functional
MCF-10A [33] = experiment: Induction of apoptosis in human MCF10A cells assessed as ratio of cleaved caspase-8 to beta-actin level at 5 uM by western blot analysis (reference value: 1); assay type: cell-based
BT-549 [34] = experiment: Induction of apoptosis in human BT549 cells assessed as ratio of cleaved caspase-9 to beta-actin level at 5 uM by western blot analysis (reference value: 1); assay type: functional
BT-549 [35] = experiment: Effect on epithelial-mesenchymal transition in human BT549 cells assessed as ratio of vimentin to beta-actin level at 5 uM by Western blot analysis (reference value: 1); assay type: functional
MCF7 [36] = experiment: Down regulation of Nanog expression in human MCF7 cells at 5 uM by Western blot analysis; assay type: functional; in short: as §1
MDA-MB-231 [37] = experiment: Induction of apoptosis in nuclear fractions of human MDA-MB-231 cells assessed as ratio of PARP to beta-actin level at 5 uM by western blot analysis (reference value: 1); assay type: functional

Structure (SMILES): C=C(c1ccc(C(=O)NCCN2CCCC2)cc1)c1cc2c(cc1C)C(C)(C)CCC2(C)C
- Ratio (BT-549 [1]): 0.5
- inhibition (INH) (MCF7 [2]): 80%
- Activity (BT-549 [3]): 60%
- Ratio (MCF7 [4]): 1
- Activity (MCF7 [5]): 60%
- Activity (MCF7 [6]): 10 - 30%
- Ratio (MDA-MB-231 [7]): 1
- Ratio (MCF-10A [8]): 1
- Ratio (MDA-MB-231 [9]): 1.5
- Activity (MCF7 [10]): 40%
- Ratio (MCF7 [11]): 1
- Ratio (MCF7 [12]): 0.4
- Ratio (MDA-MB-231 [13]): 2.1
- Activity (MDA-MB-231 [14]): 50%
- Ratio (BT-549 [15]): 1
- inhibition (MCF7 [16]): Active
- Ratio (BT-549 [17]): 2.4
- Ratio (MCF7 [18]): 1.1
- Ratio (MDA-MB-231 [19]): 6.2
- Ratio (MDA-MB-231 [20]): 0.5
- Ratio (MDA-MB-231 [21]): 3.7
- Ratio (BT-549 [22]): 0.7
- Ratio (MDA-MB-231 [23]): 0.4
- Activity (MDA-MB-231 [24]): 60%
- Ratio (BT-549 [25]): 0.9
- EC50 (BT-549 [26]): < 10 µM
- Ratio (MCF7 [27]): 0.8
- Ratio (BT-549 [28]): 6.3
- Ratio (MCF7 [29]): 1.2
- Activity (MCF7 [30]): 10 - 30%
- Ratio (MCF7 [31]): 0.8
- Ratio (MDA-MB-231 [32]): 3.4
- Ratio (MCF-10A [33]): 1
- Ratio (BT-549 [34]): 2.1
- Ratio (BT-549 [35]): 1
- Activity (MCF7 [36]): 20%
- Ratio (MDA-MB-231 [37]): 0.9
